# From ChEMBL document CHEMBL3393009 (J Med Chem, 2015)
# Activity calls are given as the source filed them. The rule behind the calls is not given here.
# How the values were obtained:
# Rattus norvegicus [1] = experiment: Volume of distribution at steady state in rat at 5 mg/kg, po; format: ADME, organism-based; parameters: dose 5 mg/kg, route oral; details: in vivo
# [2] = Tmax in rat at 5 mg/kg, po; format: ADME, organism-based; parameters: dose 5 mg/kg, route oral; details: in vivo
# [3] = molecular target: Tyrosine-protein kinase JAK1 (Homo sapiens, UniProt P23458); experiment: Inhibition of JAK1 (JH1 domain-catalytic) (unknown origin) at 1 uM
# [4] = molecular target: Tyrosine-protein kinase JAK2 (Homo sapiens, UniProt O60674); experiment: Inhibition of JAK2 (JH1 domain-catalytic) (unknown origin) at 1 uM
# Rattus norvegicus [5] = experiment: Drug coverage index, ratio fAUC in Wistar Han rat at 6 mg/kg, po bid for 14 days to IC50 for LRRK2 […] phosphorylation in Wistar Han rat brain at 6 to 60 mg/kg, po bid for 14 days; format: ADME, organism-based; details: in vivo, 336 h
# Summary of the method: (§1)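 Wistar Han rats (200–300 g, 8–11 weeks old) were dosed by oral gavage twice daily for 14 days. Vehicle was 10% propylene glycol/20% PEG400/70% 9.5% methocellulose.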
# [6] = Half life in dog at 5 mg/kg, po; format: ADME, organism-based, Canis lupus familiaris; parameters: dose 5 mg/kg, route oral; details: in vivo
# Mus musculus [7] = experiment: Inhibition of LRRK2 […] mutant S1292 phosphorylation in BAC-transgenic mouse at 3 to 100 mg/kg, sc measured after 90 mins post dose; format: functional; details: dose mg/kg 3-100; route subcutaneous
# Summary of the method: (§2)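 Mice given compound subcutaneously in 10% NMP/20% SBECD vehicle: four-month-old C57BL/6J (wild type) or seven-month-old LRRK2 BAC-Tg G2019S. Tissues collected 90 min after dose. pS935, and pS1292 (custom antibody) in transgenic brain, read by Western blot of brain/kidney lysates against vehicle controls. Mean ± SEM.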
# Rattus norvegicus [8] = experiment: fCmax in Wistar Han rat at 60 mg/kg, po bid for 14 days; format: ADME, organism-based; parameters: dose 60 mg/kg, route oral; details: in vivo, 336 h
# [9] = AUC in rat at 5 mg/kg, po; format: ADME, organism-based; parameters: dose 5 mg/kg, route oral; details: plasma
# Rattus norvegicus [10] = experiment: Toxicity in Wistar Han rat assessed as changes in body weight at 6 to 60 mg/kg, po bid for 14 days; format: organism-based; parameters: dose 6-60 mg/kg, route oral; details: in vivo, 336 h
# Summary of the method: (§3)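 Wistar Han rats (200–300 g, 8–11 weeks) dosed by oral gavage twice daily for 14 days. Vehicle: 10% propylene glycol/20% PEG400/70% methylcellulose solution. RBC parameters, electrolytes, food consumption, body weight, clinical chemistry and urinary biomarkers recorded.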
# [11] = Cmax in rat at 5 mg/kg, po; format: ADME, organism-based; parameters: dose 5 mg/kg, route oral; details: in vivo
# [12] = Drug coverage index, ratio fCmax in Wistar Han rat at 20 mg/kg, po bid for 14 days to IC50 for LRRK2 […] phosphorylation in Wistar Han rat brain at 6 to 60 mg/kg, po bid for 14 days; format: ADME, organism-based; details: in vivo, 336 h; summary of the method: as §1
# Rattus norvegicus [13] = experiment: Toxicity in Wistar Han rat assessed as changes in food consumption at 6 to 60 mg/kg, po bid for 14 days; format: organism-based; parameters: dose 6-60 mg/kg, route oral; details: in vivo, 336 h; summary of the method: as §3
# Rattus norvegicus [14] = experiment: fCmax in Wistar Han rat at 20 mg/kg, po bid for 14 days; format: ADME, organism-based; parameters: dose 20 mg/kg, route oral; details: in vivo, 336 h
# Rattus norvegicus [15] = experiment: Toxicity in Wistar Han rat assessed as changes in electrolytes levels at 6 to 60 mg/kg, po bid for 14 days; format: organism-based; parameters: dose 6-60 mg/kg, route oral; details: in vivo, 336 h; summary of the method: as §3
# [16] = molecular target: Leucine-rich repeat serine/threonine-protein kinase 2 (Homo sapiens, UniProt Q5S007); experiment: Inhibition of full length LRRK2 (unknown origin) expressed in HEK293 cells assessed as reduction in S935 phosphorylation incubated for 90 mins by ELISA method; format: cell-based
# Mus musculus [17] = experiment: Potency index, ratio of IC50 for LRRK2 […] mutant […] phosphorylation in BAC-transgenic mouse at 3 to 100 mg/kg, sc to IC50 for wild type LRRK2 […] phosphorylation in BAC-transgenic C57BL/6J mouse brain at 3 to 100 mg/kg, sc; format: functional
# Summary of the method: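 Four-month-old C57BL/6J mice and seven-month-old LRRK2 BAC-transgenic G2019S mice received single subcutaneous doses. Vehicle was 10% NMP in 20% SBECD. Brain was collected 90 min after dosing and snap frozen. LRRK2 pS935 phosphorylation was measured in brain lysate. An unbound-drug IC50 was estimated from the dose–response in each strain.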
# [18] = Tmax in non-human primate at 5 mg/kg, po; format: ADME, organism-based; parameters: dose 5 mg/kg, route oral; details: monkey, in vivo
# [19] = Clearance in human liver microsomes; format: ADME; details: read-out: CLH
# Summary of the method: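 Human liver microsomal clearance.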
# [20] = Oral bioavailability in rat at 5 mg/kg; format: ADME, organism-based; details: in vivo
# [21] = Half life in rat at 5 mg/kg, po; format: ADME, organism-based; parameters: dose 5 mg/kg, route oral; details: in vivo
# [22] = Oral bioavailability in non-human primate at 5 mg/kg; format: ADME, organism-based; details: monkey, in vivo
# Rattus norvegicus [23] = experiment: fAUC in Wistar Han rat at 6 mg/kg, po bid for 14 days; format: ADME, organism-based; parameters: dose 6 mg/kg, route oral; details: in vivo, 336 h
# Summary of the method: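 Wistar Han rats dosed orally twice daily in 10% propylene glycol/20% PEG400/methylcellulose vehicle. Unbound plasma exposure measured on days 1 and 11.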
# Mus musculus [24] = experiment: Inhibition of LRRK2 […] mutant […] phosphorylation in BAC-transgenic mouse at 3 to 100 mg/kg, sc measured after 90 mins post dose; format: functional; details: dose mg/kg 3-100; route subcutaneous; summary of the method: as §2
# [25] = molecular target: Serine/threonine-protein kinase 26 (Homo sapiens, UniProt Q9P289); experiment: Inhibition of human recombinant MST4 using Ser/Thr peptide 7 substrate after 60 mins by Z-Lyte assay
# Summary of the method: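 Z-Lyte FRET assay, final 2 μM Ser/Thr peptide 7, 75 μM ATP, 18 nM kinase. Buffer 50 mM HEPES (pH 7.0 for MST2, 7.5 for MST4), 10 mM MgCl2, 1 mM EGTA, 0.01% Brij-35. Stopped at 45 min (MST2) or 60 min (MST4). Excitation 400 nm, emission 445/520 ratio converted to percent phosphorylation for IC50.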
# Mus musculus [26] = experiment: Effect on total LRRK2 protein level in BAC-transgenic C57BL/6J mouse brain at 3 to 100 mg/kg, sc measured after 90 mins post dose; format: ADME, organism-based; parameters: dose 3-100 mg/kg, route subcutaneous; details: in vivo, 1.5 h
# [27] = Volume of distribution at steady state in non-human primate at 5 mg/kg, po; format: ADME, organism-based; parameters: dose 5 mg/kg, route oral; details: monkey, in vivo
# Canis familiaris = experiment: Volume of distribution at steady state in dog at 5 mg/kg, po; format: ADME, organism-based, Canis lupus familiaris; parameters: dose 5 mg/kg, route oral; details: in vivo
# [28] = AUC in dog at 5 mg/kg, po; format: ADME, organism-based, Canis lupus familiaris; parameters: dose 5 mg/kg, route oral; details: plasma
# Rattus norvegicus [29] = experiment: Toxicity in Wistar Han rat assessed as changes in lung parameters at 6 to 60 mg/kg, po bid for 14 days by H and E staining method; format: organism-based; parameters: dose 6-60 mg/kg, route oral; details: in vivo, 336 h
# Mus musculus [30] = experiment: Inhibition of wild type LRRK2 […] phosphorylation in BAC-transgenic C57BL/6J mouse kidney at 3 to 100 mg/kg, sc measured after 90 mins post dose; format: functional; details: dose mg/kg 3-100; route subcutaneous; summary of the method: as §2
# Rattus norvegicus [31] = experiment: Drug coverage index, ratio fAUC in Wistar Han rat at 20 mg/kg, po bid for 14 days to IC50 for LRRK2 […] phosphorylation in Wistar Han rat brain at 6 to 60 mg/kg, po bid for 14 days; format: ADME, organism-based; details: in vivo, 336 h; summary of the method: as §1
# [32] = Toxicity in Wistar Han rat at 6 to 60 mg/kg, po bid for 14 days; format: organism-based; parameters: dose 6-60 mg/kg, route oral; details: in vivo
# Summary of the method: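 Exploratory 14-day study in Wistar Han rats (200–300 g, 8–11 weeks old at start). Dosing was by oral gavage twice daily in 10% propylene glycol/20% PEG400/70% 9.5% methocellulose. Unbound plasma exposure was measured on days 1 and 11. Endpoints were RBC parameters, electrolytes, food consumption, body weight, clinical chemistry, urinary renal biomarkers and kidney appearance.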
# Leucine-rich repeat serine/threonine-protein kinase 2, sequence (Q5S007 whole entry): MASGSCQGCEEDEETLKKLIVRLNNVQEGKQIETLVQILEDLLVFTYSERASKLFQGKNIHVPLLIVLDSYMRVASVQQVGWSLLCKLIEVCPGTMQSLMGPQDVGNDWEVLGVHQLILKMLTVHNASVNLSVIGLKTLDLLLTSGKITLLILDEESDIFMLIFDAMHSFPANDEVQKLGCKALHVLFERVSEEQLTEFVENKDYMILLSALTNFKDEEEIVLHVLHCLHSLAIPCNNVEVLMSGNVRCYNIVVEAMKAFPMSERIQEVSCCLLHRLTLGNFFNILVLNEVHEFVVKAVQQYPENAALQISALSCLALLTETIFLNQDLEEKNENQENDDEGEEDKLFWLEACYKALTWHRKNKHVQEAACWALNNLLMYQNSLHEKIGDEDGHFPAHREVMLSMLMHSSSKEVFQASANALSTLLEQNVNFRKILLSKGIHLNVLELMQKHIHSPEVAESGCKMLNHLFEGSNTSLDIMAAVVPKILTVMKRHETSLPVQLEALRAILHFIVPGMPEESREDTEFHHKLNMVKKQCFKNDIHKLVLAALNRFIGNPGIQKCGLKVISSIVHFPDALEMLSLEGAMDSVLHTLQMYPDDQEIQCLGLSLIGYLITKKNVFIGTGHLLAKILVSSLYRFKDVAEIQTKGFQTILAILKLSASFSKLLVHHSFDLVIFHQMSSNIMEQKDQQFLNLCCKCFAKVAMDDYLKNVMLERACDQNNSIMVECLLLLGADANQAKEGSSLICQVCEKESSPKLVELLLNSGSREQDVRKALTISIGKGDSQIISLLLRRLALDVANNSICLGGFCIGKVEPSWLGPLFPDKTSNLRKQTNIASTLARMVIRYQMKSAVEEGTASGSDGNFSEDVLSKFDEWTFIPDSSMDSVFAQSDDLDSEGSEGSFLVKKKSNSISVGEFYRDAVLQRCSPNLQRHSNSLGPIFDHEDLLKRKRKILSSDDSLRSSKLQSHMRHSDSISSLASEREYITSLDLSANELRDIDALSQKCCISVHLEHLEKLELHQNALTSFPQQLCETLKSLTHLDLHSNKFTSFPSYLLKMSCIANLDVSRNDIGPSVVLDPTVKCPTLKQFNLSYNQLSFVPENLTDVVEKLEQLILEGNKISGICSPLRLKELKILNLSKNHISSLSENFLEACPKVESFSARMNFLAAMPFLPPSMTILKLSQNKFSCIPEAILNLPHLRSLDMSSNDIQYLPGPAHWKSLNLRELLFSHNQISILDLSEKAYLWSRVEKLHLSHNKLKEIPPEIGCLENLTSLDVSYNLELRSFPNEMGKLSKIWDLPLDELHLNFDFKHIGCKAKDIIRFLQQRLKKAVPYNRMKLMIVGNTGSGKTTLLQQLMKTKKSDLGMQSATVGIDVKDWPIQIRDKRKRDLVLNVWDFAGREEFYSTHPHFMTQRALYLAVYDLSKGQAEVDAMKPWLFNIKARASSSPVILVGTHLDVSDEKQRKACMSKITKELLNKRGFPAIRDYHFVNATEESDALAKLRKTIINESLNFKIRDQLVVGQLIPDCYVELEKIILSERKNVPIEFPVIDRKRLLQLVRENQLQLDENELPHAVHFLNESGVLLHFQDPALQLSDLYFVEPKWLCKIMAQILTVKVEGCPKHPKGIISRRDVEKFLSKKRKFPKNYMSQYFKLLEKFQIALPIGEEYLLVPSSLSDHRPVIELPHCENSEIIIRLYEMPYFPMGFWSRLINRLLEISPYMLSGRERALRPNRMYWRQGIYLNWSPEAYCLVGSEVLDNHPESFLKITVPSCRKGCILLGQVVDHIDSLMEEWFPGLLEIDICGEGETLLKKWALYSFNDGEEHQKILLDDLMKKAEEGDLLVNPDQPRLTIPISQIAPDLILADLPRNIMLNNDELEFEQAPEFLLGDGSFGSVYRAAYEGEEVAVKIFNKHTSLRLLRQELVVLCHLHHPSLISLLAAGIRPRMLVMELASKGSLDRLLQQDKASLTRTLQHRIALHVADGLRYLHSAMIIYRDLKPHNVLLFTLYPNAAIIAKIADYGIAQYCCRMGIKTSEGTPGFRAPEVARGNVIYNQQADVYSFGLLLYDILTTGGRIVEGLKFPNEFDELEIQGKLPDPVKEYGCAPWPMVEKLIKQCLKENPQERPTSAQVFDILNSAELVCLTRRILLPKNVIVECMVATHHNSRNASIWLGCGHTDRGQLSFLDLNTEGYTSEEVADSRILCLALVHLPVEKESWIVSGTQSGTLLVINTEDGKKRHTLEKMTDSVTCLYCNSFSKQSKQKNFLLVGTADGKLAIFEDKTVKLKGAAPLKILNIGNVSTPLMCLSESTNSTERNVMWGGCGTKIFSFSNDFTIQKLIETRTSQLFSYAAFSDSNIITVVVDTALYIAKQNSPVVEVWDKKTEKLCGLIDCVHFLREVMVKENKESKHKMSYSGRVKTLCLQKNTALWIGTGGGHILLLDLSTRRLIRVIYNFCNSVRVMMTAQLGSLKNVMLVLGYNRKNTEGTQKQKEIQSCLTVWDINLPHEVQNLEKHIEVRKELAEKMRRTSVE
# Serine/threonine-protein kinase 26, sequence (Q9P289 whole entry): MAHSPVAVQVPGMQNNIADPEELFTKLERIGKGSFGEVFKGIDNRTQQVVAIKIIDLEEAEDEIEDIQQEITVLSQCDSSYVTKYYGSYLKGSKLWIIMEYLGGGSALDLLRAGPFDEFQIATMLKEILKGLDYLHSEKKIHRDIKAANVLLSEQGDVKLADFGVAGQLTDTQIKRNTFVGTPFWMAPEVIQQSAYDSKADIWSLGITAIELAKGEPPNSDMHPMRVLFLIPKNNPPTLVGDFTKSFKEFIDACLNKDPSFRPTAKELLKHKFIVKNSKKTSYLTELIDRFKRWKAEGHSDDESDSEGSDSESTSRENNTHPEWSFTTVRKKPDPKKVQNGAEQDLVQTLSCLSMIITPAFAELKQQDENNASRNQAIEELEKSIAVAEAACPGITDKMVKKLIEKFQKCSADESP
# Tyrosine-protein kinase JAK1, sequence (P23458 whole entry, the tested form may be a part): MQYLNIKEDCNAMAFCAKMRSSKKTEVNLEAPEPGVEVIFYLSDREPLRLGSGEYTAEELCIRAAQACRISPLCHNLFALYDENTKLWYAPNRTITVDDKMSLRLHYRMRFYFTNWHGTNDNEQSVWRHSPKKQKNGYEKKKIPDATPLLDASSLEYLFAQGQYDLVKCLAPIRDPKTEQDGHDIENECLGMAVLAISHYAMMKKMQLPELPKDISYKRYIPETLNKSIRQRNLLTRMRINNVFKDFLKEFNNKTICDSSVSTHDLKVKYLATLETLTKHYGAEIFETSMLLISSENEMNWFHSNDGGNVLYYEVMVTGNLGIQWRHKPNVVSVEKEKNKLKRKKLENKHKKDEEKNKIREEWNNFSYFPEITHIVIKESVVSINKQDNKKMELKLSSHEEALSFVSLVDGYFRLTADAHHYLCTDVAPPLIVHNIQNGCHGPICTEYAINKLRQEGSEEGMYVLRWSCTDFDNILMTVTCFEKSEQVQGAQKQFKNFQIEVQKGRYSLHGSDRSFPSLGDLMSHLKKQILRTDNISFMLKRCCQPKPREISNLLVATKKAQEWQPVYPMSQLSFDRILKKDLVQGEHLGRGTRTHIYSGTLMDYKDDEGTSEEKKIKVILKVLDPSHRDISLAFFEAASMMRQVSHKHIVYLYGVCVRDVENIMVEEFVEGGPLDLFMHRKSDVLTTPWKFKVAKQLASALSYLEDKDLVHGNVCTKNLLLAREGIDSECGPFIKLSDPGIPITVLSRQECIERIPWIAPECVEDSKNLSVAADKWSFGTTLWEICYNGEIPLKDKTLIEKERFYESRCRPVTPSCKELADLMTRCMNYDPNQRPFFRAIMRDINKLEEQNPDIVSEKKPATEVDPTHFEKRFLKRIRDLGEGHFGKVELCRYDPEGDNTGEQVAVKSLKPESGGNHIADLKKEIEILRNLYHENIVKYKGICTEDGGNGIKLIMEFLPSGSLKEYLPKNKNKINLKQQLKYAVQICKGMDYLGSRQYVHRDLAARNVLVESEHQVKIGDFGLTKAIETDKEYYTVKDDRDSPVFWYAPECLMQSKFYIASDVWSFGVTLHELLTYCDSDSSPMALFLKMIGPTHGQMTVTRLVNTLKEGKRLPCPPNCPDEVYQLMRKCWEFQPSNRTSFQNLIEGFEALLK
compound,measurement,setting,value
N#Cc1cccc(-c2c[nH]c3ncnc(N4CCOCC4)c23)c1,Vdss,Rattus norvegicus [1],1.83 L/kg
same,Tmax,[2],0.5 h
same,inhibition,[3],inactive
same,inhibition,[4],inactive
same,Ratio,Rattus norvegicus [5],2
same,half-life,[6],0.78 h
same,fIC50,Mus musculus [7],21 nM
same,fCmax,Rattus norvegicus [8],1050 nM
same,AUC,[9],629 ng·h/mL
same,Activity,Rattus norvegicus [10],Non-toxic
same,Cmax,[11],181 ng/mL
same,Ratio,[12],25
same,Activity,Rattus norvegicus [13],Non-toxic
same,fCmax,Rattus norvegicus [14],380 nM
same,Activity,Rattus norvegicus [15],Non-toxic
same,IC50,[16],25 nM
same,Ratio IC50,Mus musculus [17],10
same,Tmax,[18],2 h
same,CLint scaled,[19],36 mL/min/kg
same,bioavailability,[20],41%
same,half-life,[21],6.22 h
same,bioavailability,[22],3.5%
same,fAUC,Rattus norvegicus [23],0.843 µM·h
same,fIC50,Mus musculus [24],103 nM
same,IC50,[25],178 nM
same,Activity,Mus musculus [26],Non-toxic
same,Vdss,[27],1.06 L/kg
same,Vdss,Canis familiaris,0.92 L/kg
same,AUC,[28],10 ng·h/mL
same,Activity,Rattus norvegicus [29],Non-toxic
same,fIC50,Mus musculus [30],11 nM
same,Ratio,Rattus norvegicus [31],12
same,MTD at 336 h,[32],> 60 mg/kg/day
